From ChEMBL document CHEMBL1155093 (Bioorg Med Chem Lett, 2008) come the findings set out here.

Each structure is given as a SMILES string.

In data set [1] the target is T1, Nuclear receptor subfamily 1 group I member 2 (Homo sapiens, UniProt O75469).
T1 sequence (O75469 whole entry): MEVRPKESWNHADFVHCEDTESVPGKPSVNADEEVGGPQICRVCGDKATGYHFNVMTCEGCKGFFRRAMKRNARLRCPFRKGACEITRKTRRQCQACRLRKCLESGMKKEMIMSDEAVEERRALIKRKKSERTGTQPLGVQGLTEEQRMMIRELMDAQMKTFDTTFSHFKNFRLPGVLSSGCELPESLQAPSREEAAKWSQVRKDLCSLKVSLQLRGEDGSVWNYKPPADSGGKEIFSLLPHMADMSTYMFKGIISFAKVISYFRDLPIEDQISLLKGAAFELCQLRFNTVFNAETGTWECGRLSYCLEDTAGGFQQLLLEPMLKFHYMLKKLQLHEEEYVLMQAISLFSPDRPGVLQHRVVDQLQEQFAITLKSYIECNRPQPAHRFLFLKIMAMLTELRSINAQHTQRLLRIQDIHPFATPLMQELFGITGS
Kind of data set: Inhibition of refampicin-mediated PXR activation in HepG2 cells. It is filed as cell-based. In short, it runs like this:
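HepG2 cells transiently co-transfected with PXR-pcDNA3 and Cyp3A-Luc, cryopreserved and thawed into charcoal/dextran-FBS medium. Co-incubated with 10 µM rifampicin plus compound at ten concentrations (1:3 dilution, 0.1% DMSO final), 24 h at 37 °C; luciferase luminescence. Percent inhibition computed; IC50 and Imax taken from the concentration–%Inh plot.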

Data set [2] concerns the target T1, Nuclear receptor subfamily 1 group I member 2. Kind of data set: Induction of PXR transactivation in HepG2 cells. It is filed as cell-based. In short, it runs like this:
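HepG2 cells transiently transfected with PXR-pcDNA3 and Cyp3A-Luc reporter, cryopreserved, then thawed into DMEM with 5% charcoal/dextran FBS. Ten concentrations, 1:3 serial dilution, DMSO 0.1% final; 24 h at 37 °C. Luciferase luminescence read. % activation relative to 10 µM rifampicin (total) and DMSO (blank); EC50 and Emax from concentration–%Act plot.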

In the next data set the test system is Caco-2. Kind of data set: Cytotoxicity against human Caco-2 cells assessed as viability upto 100 uM by MTT assay. The class given is functional. The procedure, abridged:
(§1)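 MTT viability read-out; cells exposed to a concentration range of drug for 48 h. Three separate experiments, each run in triplicate.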

For another data set, the system named is LS174T. Kind of data set: Cytotoxicity against human LS174T cells assessed as viability upto 100 uM by MTT assay. The class given is functional. The procedure, abridged:
as §1

For another data set, the system named is SK-OV-3. The data set is described as follows: Cytotoxicity against human SKOV3 cells assessed as viability upto 100 uM by MTT assay. It is filed as functional. The procedure, abridged: as §1
Another data set concerns the target Cytochrome P450 3A4 (Homo sapiens, UniProt P08684). The data set is described as follows: Inhibition of CYP3A4 in human liver microsome. It is filed as ADME, microsomes. In short, it runs like this:
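Pooled human liver microsomes 0.1 mg/mL, midazolam 5 µM, NADPH 1 mM, 5 min reaction. Time-dependent variant: 30 min preincubation without midazolam, then midazolam added for 5 min. 1-Hydroxymidazolam measured against DMSO control; IC50 and maximum inhibition taken from the concentration–%Inh plot.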

Data set [3] in a line: Cytotoxicity against human CRL cells assessed as viability upto 100 uM by MTT assay. The class given is cell-based. Particulars: read-out: Activity. In short, it runs like this: as §1

Chain of Cytochrome P450 3A4 (P08684 whole entry): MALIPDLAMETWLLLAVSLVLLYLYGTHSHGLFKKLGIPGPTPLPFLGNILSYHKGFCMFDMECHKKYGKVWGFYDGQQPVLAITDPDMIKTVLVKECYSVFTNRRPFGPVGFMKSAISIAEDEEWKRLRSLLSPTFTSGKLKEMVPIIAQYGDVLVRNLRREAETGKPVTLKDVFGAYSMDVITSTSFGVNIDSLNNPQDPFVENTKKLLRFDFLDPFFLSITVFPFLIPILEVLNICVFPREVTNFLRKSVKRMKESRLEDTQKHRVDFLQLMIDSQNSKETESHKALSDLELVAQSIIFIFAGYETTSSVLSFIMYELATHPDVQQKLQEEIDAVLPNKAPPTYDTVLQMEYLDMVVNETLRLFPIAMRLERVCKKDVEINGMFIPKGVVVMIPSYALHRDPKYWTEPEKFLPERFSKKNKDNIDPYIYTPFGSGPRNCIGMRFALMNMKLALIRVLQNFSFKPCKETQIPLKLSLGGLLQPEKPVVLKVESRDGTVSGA

For `CC(=O)N1CCN(c2ccc(OCC3COC(C)(c4ccc(Cl)cc4Cl)O3)cc2)CC1` (stereo not drawn), the “inhibition (INH)” value in data set [1] was 109%. This compound returned an Activity in data set [2] of 10%.
With `CC(=O)N1CCN(c2ccc(OC[C@H]3CO[C@@](C)(c4ccc(F)cc4F)O3)cc2)CC1`, in data set [1], the “inhibition (INH)” value stood at 103%. For the same compound, the Activity in the data set on Caco-2 is given as 98%; with LS174T it was 98%; with SK-OV-3, 98%; in data set [2], 10%. The same compound gave an IC50 against Cytochrome P450 3A4 above 40 µM. The viability in data set [3] came to 98%.
Regarding `CC(=O)N1CCN(c2ccc(OC[C@H]3CO[C@](Cn4ccnc4)(c4ccc(Cl)cc4Cl)O3)cc2)CC1` [KETOCONAZOLE], the Activity in the data set with Caco-2, with LS174T and in the data set on SK-OV-3 was 65% in each case. For the same compound, the viability in data set [3] came out at 65%.
